Laboratory results as given in ChEMBL document CHEMBL1142431, “Benzodioxoles: novel cannabinoid-1 receptor inverse agonists for the treatment of obesity” (J Med Chem, 2008).
≈ marks a conversion by molar mass, not a printed value. Calls of active or inactive are those of the source. No cut-off for these calls is given here.

Tests used:
[1] = Selectivity for human CB1 receptor over neuronal N receptor
[2] = Selectivity for human CB1 receptor over opiate receptor
Homo sapiens [3] = species on record: Homo sapiens; test: Selectivity for human CB1 receptor over human ORL1 receptor
[4] = Selectivity for human CB1 receptor over P2X receptor
[5] = Selectivity for human CB1 receptor over P2Y receptor
[6] = Selectivity for human CB1 receptor over 5HT receptor
Homo sapiens [7] = species on record: Homo sapiens; test: Selectivity for human CB1 receptor over human estrogen receptor
Homo sapiens [8] = species on record: Homo sapiens; test: Selectivity for human CB1 receptor over human progesterone receptor
[9] = Selectivity for human CB1 receptor over androgen receptor
[10] = Selectivity for human CB1 receptor over TRH receptor
Homo sapiens [11] = species on record: Homo sapiens; test: Selectivity for human CB1 receptor over human vanilloid V1a receptor
Homo sapiens [12] = species on record: Homo sapiens; test: Selectivity for human CB1 receptor over human vanilloid V2 receptor
[13] = Selectivity for human CB1 receptor over L type calcium channel at DHP site
[14] = Selectivity for human CB1 receptor over L type calcium channel at diltiazem site
[15] = Selectivity for human CB1 receptor over L type calcium channel at verapamil site
[16] = Selectivity for human CB1 receptor over K ATP channel
[17] = Selectivity for human CB1 receptor over Kv channel
[18] = Selectivity for human CB1 receptor over SK1 calcium channel
[19] = Selectivity for human CB1 receptor over sodium channel
[20] = Selectivity for human CB1 receptor over DAT
[21] = Selectivity for human CB1 receptor over GABA transporter
[22] = Selectivity for human CB1 receptor over choline transporter
[23] = Selectivity for human CB1 receptor over 5HTT
Homo sapiens [24] = species on record: Homo sapiens; test: Selectivity for human CB1 receptor over human bradykinin B1 receptor
Homo sapiens [25] = species on record: Homo sapiens; test: Selectivity for human CB1 receptor over human bradykinin B2 receptor
[26] = Selectivity for human CB1 receptor over BZD receptor
Homo sapiens [27] = species on record: Homo sapiens; test: (§1) Selectivity for human CB1 receptor over human CB2 receptor
Rattus norvegicus [28] = test: Reduction in progression of body weight in diet-induced obesity Sprague-Dawley rat model at 3 mg/kg, po for 16 days; format: functional, organism-based; parameters: dose 3 mg/kg
In short: (§2)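 Obese Sprague-Dawley rats (HFD 10 weeks from 3 weeks old, selected as >2 SD above chow controls), n = 9 per group, gavage-adapted 3 days, then dosed daily by gavage at 5:00 p.m. for 16 days in water with 7.5% gelatine and 0.62% NaCl, 2 mL/kg; body weight and food intake recorded daily.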

Rattus norvegicus [29] = test: Reduction in progression of body weight in diet-induced obesity Sprague-Dawley rat model at 10 mg/kg, po for 16 days; format: functional, organism-based; parameters: dose 10 mg/kg; in short: as §2
Rattus norvegicus [30] = test: Reduction in body fat in po dosed diet-induced obesity Sprague-Dawley rat model; format: functional, organism-based
In short: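 Sprague-Dawley rats fed HFD from 3 weeks of age for 10 weeks; high responders (body weight exceeding chow controls by >2 SD) grouped n = 9. After 3 days gavage adaptation, daily oral dosing at 5:00 p.m. for 2 weeks in 7.5% gelatine/0.62% NaCl in water, 2 mL/kg. Fat and lean mass by MRI before and at end of treatment.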

Homo sapiens [31] = species on record: Homo sapiens; test: as §1; remark: listed apart in the source
[32] = Selectivity for human CB1 receptor over adrenergic alpha-1 receptor
Homo sapiens [33] = species on record: Homo sapiens; test: Selectivity for human CB1 receptor over human adrenergic beta-1 receptor
Homo sapiens [34] = species on record: Homo sapiens; test: Selectivity for human CB1 receptor over human adrenergic beta2 receptor
Homo sapiens [35] = species on record: Homo sapiens; test: Selectivity for human CB1 receptor over human AT2 receptor
Homo sapiens [36] = species on record: Homo sapiens; test: Selectivity for human CB1 receptor over human CCK1 receptor
[37] = Selectivity for human CB1 receptor over CRF1 receptor
Homo sapiens [38] = species on record: Homo sapiens; test: Selectivity for human CB1 receptor over human dopamine D1 receptor
Homo sapiens [39] = species on record: Homo sapiens; test: Selectivity for human CB1 receptor over human dopamine D3 receptor
Homo sapiens [40] = species on record: Homo sapiens; test: Selectivity for human CB1 receptor over human dopamine D4.4 receptor
Homo sapiens [41] = species on record: Homo sapiens; test: Selectivity for human CB1 receptor over human ETB receptor
[42] = Selectivity for human CB1 receptor over AMPA receptor
[43] = Selectivity for human CB1 receptor over GABA receptor
[44] = Selectivity for human CB1 receptor over NMDA receptor
[45] = Selectivity for human CB1 receptor over histamine H1 receptor
[46] = Selectivity for human CB1 receptor over histamine H2 receptor
[47] = Selectivity for human CB1 receptor over histamine H3 receptor
[48] = Selectivity for human CB1 receptor over peripheral imidazoline I1 receptor
[49] = Selectivity for human CB1 receptor over central imidazoline I2 receptor
Homo sapiens [50] = species on record: Homo sapiens; test: Selectivity for human CB1 receptor over human LTD4 receptor
Homo sapiens [51] = species on record: Homo sapiens; test: Selectivity for human CB1 receptor over human MC4 receptor
[52] = Selectivity for human CB1 receptor over muscarinic receptor
Homo sapiens [53] = species on record: Homo sapiens; test: Selectivity for human CB1 receptor over human NK1 receptor
Homo sapiens [54] = species on record: Homo sapiens; test: Selectivity for human CB1 receptor over human NK2 receptor
Homo sapiens [55] = species on record: Homo sapiens; test: Selectivity for human CB1 receptor over human NK3 receptor
[56] = Selectivity for human CB1 receptor over neuropeptide Y receptor
Liver microsomes = test: Clearance in human liver microsomes; format: ADME, Microsome; conditions: microsomes
In short: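 Test compound at 2 µM incubated with liver microsomes (0.5 mg protein/mL) in 50 mM potassium phosphate pH 7.4 at 37 °C. Reaction started with an NADPH-generating system (glucose-6-phosphate 3.2 mM, NADP 2.6 mM, MgCl2 6.5 mM). Six samples over 30 min, quenched in methanol with internal standard, then LC-MS/MS for substrate depletion. CLint taken from the first-order decay, normalized to protein.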

[57] = Aqueous solubility at pH 6.5 by lyophilisation solubility assay; format: physicochemical
In short: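 Duplicate samples from 10 mM DMSO stock; DMSO evaporated 1 h, residue taken up in 50 mM phosphate buffer pH 6.5, stirred 1 h, shaken 2 h, left overnight. Filtrate and 1/10 dilution read by direct UV or HPLC-UV against four-point calibration; range for MW 500 0-666 µg/mL; >80% dissolved reported as greater-than.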

[58] = Permeability from apical to basolateral side of human Caco-2 cell membrane; format: ADME, cell-based; conditions: read-out: permeability
[59] = Solubility in fasted state stimulated intestinal fluid at pH 6.5; format: physicochemical; conditions: fasted state simulated intestinal fluid
[60] = Solubility in fed state stimulated intestinal fluid at pH 6.6; format: physicochemical; conditions: fed state simulated intestinal fluid
In short: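 Excess compound (about 1-2 mg) was placed in about […] of 50 mM fed-state simulated intestinal fluid at room temperature. Final pH was measured the next day, then samples were filtered and quantified by HPLC against a five-dilution calibration.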

Question: With `O=C(c1cc2c(cc1F)O[C@](c1ccc(F)cc1)(c1ccc(Cl)cc1Cl)O2)N1CCOCC1` as the molecule, how does the Selectivity ratio [1] read?
Answer: Its Selectivity ratio is 300.

Question: And the Selectivity ratio [2]?
Answer: The Selectivity ratio was 300.

Question: And the Selectivity ratio (Homo sapiens [3])?
Answer: Its Selectivity ratio is 300.

Question: What about the Selectivity ratio [4] of the same molecule?
Answer: The Selectivity ratio was 300.

Question: What about the Selectivity ratio [5] of the same molecule?
Answer: Its Selectivity ratio is 300.

Question: And the Selectivity ratio [6]?
Answer: The Selectivity ratio was 300.

Question: What about the Selectivity ratio (Homo sapiens [7]) of the same molecule?
Answer: The Selectivity ratio was 300.

Question: What about the Selectivity ratio (Homo sapiens [8]) of the same molecule?
Answer: Its Selectivity ratio is 300.

Question: And the Selectivity ratio [9]?
Answer: The Selectivity ratio was 300.

Question: And the Selectivity ratio [10]?
Answer: The Selectivity ratio was 300.

Question: And the Selectivity ratio (Homo sapiens [11])?
Answer: The Selectivity ratio was 300.

Question: And the Selectivity ratio (Homo sapiens [12])?
Answer: The Selectivity ratio was 300.

Question: And the Selectivity ratio [13]?
Answer: The Selectivity ratio was 300.

Question: What about the Selectivity ratio [14] of the same molecule?
Answer: Its Selectivity ratio is 300.

Question: What about the Selectivity ratio [15] of the same molecule?
Answer: The Selectivity ratio was 300.

Question: What about the Selectivity ratio [16] of the same molecule?
Answer: Its Selectivity ratio is 300.

Question: And the Selectivity ratio [17]?
Answer: The Selectivity ratio was 300.

Question: What about the Selectivity ratio [18] of the same molecule?
Answer: The Selectivity ratio was 300.

Question: What about the Selectivity ratio [19] of the same molecule?
Answer: The Selectivity ratio was 300.

Question: And the Selectivity ratio [20]?
Answer: Its Selectivity ratio is 300.

Question: And the Selectivity ratio [21]?
Answer: Its Selectivity ratio is 300.

Question: And the Selectivity ratio [22]?
Answer: Its Selectivity ratio is 300.

Question: And the Selectivity ratio [23]?
Answer: Its Selectivity ratio is 300.

Question: What about the Selectivity ratio (Homo sapiens [24]) of the same molecule?
Answer: Its Selectivity ratio is 300.

Question: And the Selectivity ratio (Homo sapiens [25])?
Answer: The Selectivity ratio was 300.

Question: What about the Selectivity ratio [26] of the same molecule?
Answer: Its Selectivity ratio is 300.

Question: What about the Selectivity ratio (Homo sapiens [27]) of the same molecule?
Answer: The Selectivity ratio was 1000.

Question: And the Activity (Rattus norvegicus [28])?
Answer: Its Activity is “Active”.

Question: And the Activity (Rattus norvegicus [29])?
Answer: Its Activity is “Active”.

Question: And the Activity (Rattus norvegicus [30])?
Answer: The Activity was “Active”.

Question: And the Selectivity ratio (Homo sapiens [31])?
Answer: The Selectivity ratio was > 1000.

Question: And the Selectivity ratio [32]?
Answer: The Selectivity ratio was 300.

Question: What about the Selectivity ratio (Homo sapiens [33]) of the same molecule?
Answer: Its Selectivity ratio is 300.

Question: And the Selectivity ratio (Homo sapiens [34])?
Answer: The Selectivity ratio was 300.

Question: What about the Selectivity ratio (Homo sapiens [35]) of the same molecule?
Answer: Its Selectivity ratio is 300.

Question: What about the Selectivity ratio (Homo sapiens [36]) of the same molecule?
Answer: Its Selectivity ratio is 300.

Question: What about the Selectivity ratio [37] of the same molecule?
Answer: Its Selectivity ratio is 300.

Question: What about the Selectivity ratio (Homo sapiens [38]) of the same molecule?
Answer: Its Selectivity ratio is 300.

Question: What about the Selectivity ratio (Homo sapiens [39]) of the same molecule?
Answer: Its Selectivity ratio is 300.

Question: And the Selectivity ratio (Homo sapiens [40])?
Answer: Its Selectivity ratio is 300.

Question: And the Selectivity ratio (Homo sapiens [41])?
Answer: Its Selectivity ratio is 300.

Question: And the Selectivity ratio [42]?
Answer: Its Selectivity ratio is 300.

Question: And the Selectivity ratio [43]?
Answer: The Selectivity ratio was 300.

Question: And the Selectivity ratio [44]?
Answer: Its Selectivity ratio is 300.

Question: What about the Selectivity ratio [45] of the same molecule?
Answer: The Selectivity ratio was 300.

Question: And the Selectivity ratio [46]?
Answer: Its Selectivity ratio is 300.

Question: What about the Selectivity ratio [47] of the same molecule?
Answer: Its Selectivity ratio is 300.

Question: And the Selectivity ratio [48]?
Answer: Its Selectivity ratio is 300.

Question: And the Selectivity ratio [49]?
Answer: Its Selectivity ratio is 300.

Question: And the Selectivity ratio (Homo sapiens [50])?
Answer: Its Selectivity ratio is 300.

Question: And the Selectivity ratio (Homo sapiens [51])?
Answer: The Selectivity ratio was 300.

Question: What about the Selectivity ratio [52] of the same molecule?
Answer: The Selectivity ratio was 300.

Question: And the Selectivity ratio (Homo sapiens [53])?
Answer: The Selectivity ratio was 300.

Question: And the Selectivity ratio (Homo sapiens [54])?
Answer: The Selectivity ratio was 300.

Question: What about the Selectivity ratio (Homo sapiens [55]) of the same molecule?
Answer: The Selectivity ratio was 300.

Question: And the Selectivity ratio [56]?
Answer: Its Selectivity ratio is 300.

Question: What about the clearance (Liver microsomes) of the same molecule?
Answer: Its clearance is 11 µL/min/mg.

Question: What about the solubility [57] of the same molecule?
Answer: Its solubility is < 1 µg/mL.

Question: And the Papp A→B [58]?
Answer: The Papp A→B was 10.6 ×10⁻⁶ cm/s.

Question: And the solubility [59]?
Answer: The solubility was 129 µg/mL (≈ 262 µM).

Question: And the solubility [60]?
Answer: Its solubility is 445 µg/mL (≈ 904 µM).
